This note sets out measurements from ChEMBL document CHEMBL2057190, “Short synthesis and antimalarial activity of fagaronine” (Bioorg Med Chem, 2012).

The test system of series [1] is Plasmodium vinckei petteri. In words: Antiplasmodial activity Plasmodium vinckei petteri infected in CD mouse assessed as suppression of parasitaemia at 1 mg/kg/day, ip administered from day 0 to day 3 and measured on day 4 by Giemsa staining relative to control. The series is classed as functional. The note with it: route intraperitoneal. In short, it runs like this:
(§1)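 Female CD mice (mean weight 20 2 g) were infected on day 0 with 10⁶ P. vinckei petteri-infected red cells in RPMI. Groups of five received drug intraperitoneally daily from day 0 to 3. On day 4, parasitaemia was counted on Giemsa-stained smears (at least 5000 erythrocytes). Inhibition % = (control − treated)/control × 100, with RPMI-only mice as controls. ED₅₀ was taken as the dose giving 50% inhibition.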

Series [2] relates to Plasmodium vinckei petteri. Briefly: Antiplasmodial activity Plasmodium vinckei petteri infected in CD mouse assessed as survival of infected mouse at 10 mg/kg/day, ip administered from day 0 to day 3 and measured on day 4 (reference value: 9.5 days). It is filed as functional. The note with it: route intraperitoneal.
In a further series the test system is Vero. Briefly: Cytotoxicity against african green monkey Vero cells. It is filed as cell-based. To be noted: Chlorocebus sabaeus.
Series [3] deals with Plasmodium vinckei petteri. Briefly: Antiplasmodial activity Plasmodium vinckei petteri infected in CD mouse assessed as suppression of parasitaemia at 10 mg/kg/day, ip administered from day 0 to day 3 and measured on day 4 by Giemsa staining relative to control. The series is classed as functional. The note with it: route intraperitoneal. The method in brief: as §1
Series [4] concerns Plasmodium vinckei petteri. In words: Antiplasmodial activity Plasmodium vinckei petteri infected in ip dosed CD mouse assessed as suppression of parasitaemia administered from day 0 to day 3 and measured on day 4 by Giemsa staining. It is filed as functional. The method in brief:
as §1

Series [5] concerns Plasmodium vinckei petteri. Briefly: Antiplasmodial activity Plasmodium vinckei petteri infected in CD mouse assessed as survival of infected mouse at 1 mg/kg/day, ip administered from day 0 to day 3 and measured on day 4 (reference value: 9.5 days). The series is classed as functional. To be noted: route intraperitoneal.
Series [6] deals with Plasmodium falciparum. In words: Antiplasmodial activity against chloroquine-resistant Plasmodium falciparum FcB1/Columbia assessed as [3H]hypoxanthine incorporation after 48 hrs. The series is classed as functional, organism-based. In short, it runs like this:
(§2)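 P. falciparum was cultured per Trager–Jensen with modifications and synchronised by magnetic concentration plus 5% sorbitol lysis. Cultures, mostly at ring stage, were exposed to increasing drug dilutions in triplicate for 48 h. Growth was measured by [³H]-hypoxanthine incorporation to give IC₅₀. Values are means of two independent experiments run in triplicate.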

In series [7] the test system is Plasmodium vinckei petteri. In words: Antiplasmodial activity Plasmodium vinckei petteri infected in CD mouse assessed as suppression of parasitaemia at 5 mg/kg/day, ip administered from day 0 to day 3 and measured on day 4 by Giemsa staining relative to control. It is filed as functional. The note with it: route intraperitoneal. In short, it runs like this: as §1

For a further series, the system named is Mus musculus. Briefly: Toxicity in CD mouse infected with Plasmodium venckei petteri at 10 mg/kg/day, ip administered from day 0 to day 3. The series is classed as organism-based. Details: route intraperitoneal. To be noted: in vivo. In short, it runs like this:
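CD female mice infected with 10⁶ P. vinckei petteri-infected red cells were given drug ip daily on days 0–3 and observed for signs of acute toxicity. Survival was followed for 13 days post-infection.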

The test system of series [8] is Plasmodium falciparum. In words: Antiplasmodial activity against chloroquine-sensitive Plasmodium falciparum 3D7 assessed as [3H]hypoxanthine incorporation after 48 hrs. The series is classed as functional, organism-based. In short, it runs like this:
as §2

The subject of series [9] is Plasmodium falciparum. In words: Antiplasmodial activity against chloroquine-resistant Plasmodium falciparum FcM29 assessed as [3H]hypoxanthine incorporation after 48 hrs. It is filed as functional, organism-based. The method in brief:
as §2

The test system of series [10] is Plasmodium vinckei petteri. Briefly: Antiplasmodial activity Plasmodium vinckei petteri infected in CD mouse assessed as survival of infected mouse at 2.5 mg/kg/day, ip administered from day 0 to day 3 and measured on day 4 (reference value: 9.5 days). It is filed as functional. The note with it: route intraperitoneal.
Series [11] is described as follows: Selectivity ratio of IC50 for african green monkey Vero cells to IC50 for […] Plasmodium falciparum FcB1/ Columbia. It is filed as ADME, cell-based. The note with it: read-out: Ratio IC50. The method in brief:
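Selectivity index = Vero IC₅₀ / FcB1 IC₅₀. Vero cells were grown as for P. falciparum but with 10% foetal calf serum in place of 5% human serum, exposed to increasing concentrations for 48 h, and growth read by [³H]-hypoxanthine incorporation against untreated wells (100%). Doxorubicin served as control.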

In series [12] the test system is Plasmodium vinckei petteri. In words: Antiplasmodial activity Plasmodium vinckei petteri infected in CD mouse assessed as suppression of parasitaemia at 2.5 mg/kg/day, ip administered from day 0 to day 3 and measured on day 4 by Giemsa staining relative to control. The series is classed as functional. To be noted: route intraperitoneal. In short, it runs like this: as §1

In series [13] the test system is Plasmodium vinckei petteri. Briefly: Antiplasmodial activity Plasmodium vinckei petteri infected in CD mouse assessed as survival of infected mouse at 5 mg/kg/day, ip administered from day 0 to day 3 and measured on day 4 (reference value: 9.5 days). It is filed as functional. The note with it: route intraperitoneal.

A value given as a limit tells only on which side of the number the result lay.

As to `CCN(CC)CCCC(C)Nc1ccnc2cc(Cl)ccc12` (configuration not stated) [CHLOROQUINE], in series [1], the inhibition in vivo at 1 mg/kg/day stood at 3.2%. The MSD in series [2] was over 13 days; in series [5], 9.5 days. The IC50 in the series with Vero is over 50000 nM. For the same compound, the inhibition in vivo at 10 mg/kg/day in series [3] was found to be 94.8%. In [4], the ED50 was determined as 5.5 mg/kg/day.

In the case of `COc1cccc2c1C(=O)c1c(O)c3c(c(O)c1C2=O)C[C@@](O)(C(=O)CO)C[C@@H]3O[C@H]1C[C@H](N)[C@H](O)[C@H](C)O1` [DOXORUBICIN], the IC50 in the series with Vero amounted to 6400 nM.

Turning to `COc1cc2c(ccc3c4cc(OC)c(OC)cc4c[n+](C)c23)cc1O.[I-]` [FAGARONINE IODIDE], the IC50 with Plasmodium falciparum [6] is 14.9 nM; with Plasmodium falciparum [8], 7.6 nM; with Vero it was over 21000 nM; with Plasmodium falciparum [9], 7.4 nM. Besides, the inhibition in vivo at 1 mg/kg/day in series [1] amounted to 4.8%. Moreover, the inhibition in vivo at 5 mg/kg/day in [7] turned out to be 38.1%. Further, the MSD in [2] is over 13 days; in series [10], 11.5 days; in [5], 8.6 days; in series [13], 10.7 days. For the same compound, the Activity result with Mus musculus is recorded as “Non-toxic”. Moreover, the inhibition in vivo at 10 mg/kg/day in [3] came to 91.5%. Also, in series [11], the selectivity ratio is over 1400. In addition, in series [4], the 50% effective dose (ED50) was found to be 6 mg/kg/day. For the same compound, the inhibition in vivo at 2.5 mg/kg/day in [12] is 27%.
